Results as given in article PMC6399515 (Insect Biochemistry and Molecular Biology, 2016).

What was measured:
[1] = tested on: CYP6P5
[2] = biological target: T1, CYP6P2 (Anopheles gambiae, UniProt Q8T629, V81I); assay: biochemical
T1 sequence (Q8T629 1-507 V81I): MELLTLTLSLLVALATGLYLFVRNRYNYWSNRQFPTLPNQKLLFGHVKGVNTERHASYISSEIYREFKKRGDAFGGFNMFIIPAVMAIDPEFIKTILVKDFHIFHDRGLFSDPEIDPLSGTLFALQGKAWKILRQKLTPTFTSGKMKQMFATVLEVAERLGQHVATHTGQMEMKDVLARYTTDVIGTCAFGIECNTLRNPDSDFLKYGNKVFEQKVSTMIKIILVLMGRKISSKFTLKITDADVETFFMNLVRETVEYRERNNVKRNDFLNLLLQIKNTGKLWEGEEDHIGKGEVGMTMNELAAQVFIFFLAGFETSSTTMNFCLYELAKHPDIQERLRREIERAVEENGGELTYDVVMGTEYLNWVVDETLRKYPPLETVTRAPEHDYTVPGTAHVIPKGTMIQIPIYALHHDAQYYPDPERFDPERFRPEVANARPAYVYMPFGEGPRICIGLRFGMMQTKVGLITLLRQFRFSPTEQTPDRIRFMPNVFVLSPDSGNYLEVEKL
T1 sequence (Q7QFI3 1-587 partner): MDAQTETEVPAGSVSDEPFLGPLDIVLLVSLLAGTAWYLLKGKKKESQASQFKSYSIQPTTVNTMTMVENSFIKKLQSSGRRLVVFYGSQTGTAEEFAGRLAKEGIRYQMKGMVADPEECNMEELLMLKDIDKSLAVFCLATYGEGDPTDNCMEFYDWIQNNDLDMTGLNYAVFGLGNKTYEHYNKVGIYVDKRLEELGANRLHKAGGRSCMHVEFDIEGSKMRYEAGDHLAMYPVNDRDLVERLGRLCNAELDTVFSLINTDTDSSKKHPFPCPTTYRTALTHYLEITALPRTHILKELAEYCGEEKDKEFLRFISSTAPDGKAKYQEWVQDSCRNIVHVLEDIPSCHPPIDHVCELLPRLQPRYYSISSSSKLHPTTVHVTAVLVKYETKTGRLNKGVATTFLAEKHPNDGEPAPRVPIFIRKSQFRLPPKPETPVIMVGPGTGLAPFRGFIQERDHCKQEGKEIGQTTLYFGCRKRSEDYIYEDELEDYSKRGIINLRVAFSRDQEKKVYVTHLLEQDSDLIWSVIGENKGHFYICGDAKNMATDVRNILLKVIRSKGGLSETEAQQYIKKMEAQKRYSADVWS
T1 sequence (Q86QH4 1-128 partner): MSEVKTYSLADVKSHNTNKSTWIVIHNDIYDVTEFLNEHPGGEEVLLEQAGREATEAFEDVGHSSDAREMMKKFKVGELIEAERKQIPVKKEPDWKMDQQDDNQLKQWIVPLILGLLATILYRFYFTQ

[3] = biological target: CYP6M2 (Anopheles gambiae, UniProt Q7Q449); assay: biochemical
CYP6M2, sequence (Q7Q449 1-499, one chain of several): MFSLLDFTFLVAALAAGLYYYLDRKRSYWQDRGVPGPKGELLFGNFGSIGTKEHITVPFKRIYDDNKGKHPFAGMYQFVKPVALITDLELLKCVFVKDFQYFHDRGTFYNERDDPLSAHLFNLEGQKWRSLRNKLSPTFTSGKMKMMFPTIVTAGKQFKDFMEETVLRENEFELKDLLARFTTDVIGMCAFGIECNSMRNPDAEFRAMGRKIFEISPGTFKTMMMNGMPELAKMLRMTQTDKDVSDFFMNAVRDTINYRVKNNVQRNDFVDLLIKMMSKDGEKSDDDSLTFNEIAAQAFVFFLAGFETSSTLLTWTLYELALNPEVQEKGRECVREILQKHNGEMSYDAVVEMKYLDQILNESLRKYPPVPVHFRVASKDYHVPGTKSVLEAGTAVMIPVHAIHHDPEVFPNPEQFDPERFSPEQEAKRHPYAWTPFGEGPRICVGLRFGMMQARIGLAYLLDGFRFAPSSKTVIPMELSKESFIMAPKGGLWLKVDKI

[4] = biological target: T2, CYP6P3 (Anopheles gambiae, UniProt Q8T632); assay: Reciprocal IC50 of CYP6P3 metabolism of PPF and permethrin; format: biochemical
T2 sequence (Q8T632 1-509): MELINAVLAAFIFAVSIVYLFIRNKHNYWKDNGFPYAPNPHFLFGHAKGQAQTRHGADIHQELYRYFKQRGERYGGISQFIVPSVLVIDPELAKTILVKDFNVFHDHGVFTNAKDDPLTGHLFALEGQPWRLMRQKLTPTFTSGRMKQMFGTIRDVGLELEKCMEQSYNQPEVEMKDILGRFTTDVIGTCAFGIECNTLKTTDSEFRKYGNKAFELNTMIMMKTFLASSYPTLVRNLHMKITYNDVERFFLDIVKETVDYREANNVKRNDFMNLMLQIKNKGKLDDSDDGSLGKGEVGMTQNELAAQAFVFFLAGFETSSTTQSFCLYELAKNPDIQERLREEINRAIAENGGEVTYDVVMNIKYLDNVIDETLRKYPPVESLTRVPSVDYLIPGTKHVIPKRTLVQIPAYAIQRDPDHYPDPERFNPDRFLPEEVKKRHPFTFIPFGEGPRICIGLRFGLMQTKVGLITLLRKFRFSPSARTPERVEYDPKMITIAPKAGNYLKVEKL
T2 sequence (Q86QH5 1-679 partner): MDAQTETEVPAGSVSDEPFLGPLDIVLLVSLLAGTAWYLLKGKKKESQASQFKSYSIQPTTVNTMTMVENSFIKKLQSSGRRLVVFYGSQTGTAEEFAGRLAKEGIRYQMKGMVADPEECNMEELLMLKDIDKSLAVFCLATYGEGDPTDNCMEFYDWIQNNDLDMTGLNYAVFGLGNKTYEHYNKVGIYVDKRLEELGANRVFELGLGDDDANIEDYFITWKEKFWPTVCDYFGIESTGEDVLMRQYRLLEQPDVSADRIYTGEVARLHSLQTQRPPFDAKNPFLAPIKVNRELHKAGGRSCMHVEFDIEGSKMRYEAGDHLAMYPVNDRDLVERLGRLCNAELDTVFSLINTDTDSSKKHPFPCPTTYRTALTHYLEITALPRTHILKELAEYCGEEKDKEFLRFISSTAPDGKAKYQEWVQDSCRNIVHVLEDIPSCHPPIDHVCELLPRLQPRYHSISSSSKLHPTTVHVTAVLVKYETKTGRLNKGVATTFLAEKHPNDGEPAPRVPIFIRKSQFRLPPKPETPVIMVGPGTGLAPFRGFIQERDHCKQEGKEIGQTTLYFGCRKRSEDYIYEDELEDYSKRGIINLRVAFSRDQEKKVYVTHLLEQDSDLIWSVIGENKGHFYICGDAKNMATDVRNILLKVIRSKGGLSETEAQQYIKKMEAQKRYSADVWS
T2 sequence (Q86QH4 1-128 partner): T1 sequence (Q86QH4 1-128 partner)
How it was run: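 CYP6P3 was expressed with AgCPR in E. coli JM109 membranes, with b5 added at 10:1 b5:P450. Reactions ran at 30 °C for 90 min with shaking: 0.1 μM P450, 1.0 μM b5, 0.2 M Tris-HCl pH 7.4, 0.25 mM MgCl2, NADPH-regenerating system. PPF (0–1.6 mM) or permethrin (0–3.2 mM) was titrated against the other at fixed 20 μM. Substrate loss was read by C18 HPLC at 232 nm, triplicate controls.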

[5] = biological target: T2, CYP6P3; assay: biochemical
[6] = tested on: mosquito P450s
[7] = tested on: all mosquito P450s of the panel apart from CYP6Z2 (CYP6M2, CYP6P2, CYP6P3, CYP6P4, CYP9J5); assay: in vitro; settings: Anopheles gambiae

Row | Structure (SMILES) | % PPF depletion + PBO ([1]; Anopheles gambiae, pH 7.4) [%] | % PPF depletion −PBO ([1]; Anopheles gambiae, pH 7.4) [%] | IC50 ([2]; IC50 of DEF metabolism) [µM] | IC50 ([2]; category of inhibition of DEF metabolism) [µM] | IC50 [3] [µM] | IC50 [4] [µM] | IC50 [5] [µM] | Inhibition ratio (%): reduction of PPF depletion caused by PBO [1] [%] | strength of inhibition relative to PPF [6] | IC50 ([7]; pH 7.4, IC50 of DEF activity) [µM] | IC50 ([7]; pH 7.4, category of inhibition of DEF activity) [µM]
1 | CC(COc1ccc(Oc2ccccc2)cc1)Oc1ccccn1 (stereo not drawn) [PPF, pyriproxyfen] | 2.40 ± 2.01 | 39.96 ± 1.04 | 9.95 | 1 to 10 | 14.1 | 92.7 | 15.8 | – | – | – | –
2 | CCCCOCCOCCOCc1cc2c(cc1CCC)OCO2 [PBO, piperonyl butoxide] | – | – | – | – | – | – | – | 95.4 | – | – | –
3 | CC1(C)C(C=C(Cl)Cl)C1C(=O)OCc1cccc(Oc2ccccc2)c1 (mixture of isomers) [Permethrin, 3-phenoxybenzyl (1R,S)-cis,trans-3-(2,2-dichlorovinyl)-2,2-dimethylcyclopropanecarboxylate] | – | – | 8.61 | – | 8.07 | 61.2 | 6.77 | – | 2–3 fold | 1 to 10 | 1 to 10
